According to ChEMBL document CHEMBL1143838, “Candida albicans and Candida dubliniensis respond differently to echinocandin antifungal agents in vitro” (2007):
Values after ≈ are worked out from the molar mass of the structure shown. *1 amine or outer side, *2 acyl side, *3 side chain or, on linkers, in order; H or OH if unused. Where a SMILES comes first, the peptide text is derived from it. Bridges are numbered along the chain shown (N, C = ends). [ ]: non-standard residue; d: D form. The star is where a group is joined. pTerphenylCO(4''-OnC5H11) = CCCCCOc1ccc(-c2ccc(-c3ccc(C(=O)*)cc3)cc2)cc1; Orn(4R-OH,5R-OH) = O=C([C@H](C[C@@H](O)[C@@H](O)N[*:3])N[*:1])[*:2]; hTyr(3S-OH,4S-OH) = N[C@H](C(=O)O)[C@H](O)[C@@H](O)c1ccc(O)cc1; Pro(3S-OH,4S-Me) = C[C@H]1CN[C@H](C(=O)O)[C@H]1O; Hyp = O=C(O)[C@@H]1C[C@@H](O)CN1

How the values were obtained:
Format in all cases: functional
Candida dubliniensis [1] = assay: Antifungal activity against Candida dubliniensis B71507 after 24 hrs by CLSI M27-A test
Method in brief: (§1)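 Broth microdilution with echinocandins as aqueous doubling dilutions. Yeasts were grown overnight at 30°C in NGY and seeded at 10^3 yeasts/ml initial concentration in MOPS-buffered RPMI 1640, then incubated at 35°C for 24 h. The MIC was read visually as the lowest concentration giving a marked decrease in visible growth; paradoxical or trailing growth was noted.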

Candida dubliniensis [2] = assay: Antifungal activity against Candida dubliniensis Leic875 after 24 hrs by CLSI M27-A test; method in brief: as §1
Candida dubliniensis [3] = assay: Antifungal activity against Candida dubliniensis J931021 after 24 hrs by CLSI M27-A test; method in brief: as §1
Candida albicans [4] = assay: Antifungal activity against Candida albicans NR4 after 24 hrs by EUCAST test
Method in brief: (§2)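 EUCAST broth microdilution with aqueous doubling dilutions of drug. Inoculum grown overnight at 30°C in NGY, then added to MOPS-buffered RPMI 1640 with 2% glucose at an initial 10^5 yeasts/ml. Incubated 35°C for 24 h. MICs taken from triplicate spectrophotometric dose-response data as 50% and 80% growth-reduction endpoints.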

Candida dubliniensis [5] = assay: Antifungal activity against Candida dubliniensis B71507 after 24 hrs by EUCAST test
Method in brief: (§3)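 Yeasts were grown overnight at 30°C in NGY, then inoculated at 10^5 yeasts/ml initial concentration into MOPS-buffered RPMI 1640 with 2% glucose containing aqueous doubling dilutions of drug. Plates were held at 35°C for 24 h. MICs came from triplicate spectrophotometric dose-response data at 50% and 80% growth-reduction endpoints. Trailing meant a >100-fold gap between these endpoints; paradoxical meant regrowth ≥5% above the curve minimum.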

Candida albicans [6] = assay: Antifungal activity against Candida albicans T32 after 24 hrs by EUCAST test; method in brief: as §2
Candida dubliniensis [7] = assay: Antifungal activity against Candida dubliniensis Leic875 after 24 hrs by EUCAST test; method in brief: as §3
Candida dubliniensis [8] = assay: Antifungal activity against Candida dubliniensis AMCC after 24 hrs by CLSI M27-A test
Method in brief: (§4)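 CLSI M27-A broth microdilution with aqueous doubling dilutions of drug. Inoculum grown overnight at 30°C in NGY medium, then added to MOPS-buffered RPMI 1640 at an initial 10^3 yeasts/ml. Incubated 35°C for 24 h. MIC read visually as the lowest concentration giving a marked decrease in visible growth; paradoxical or trailing growth noted.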

Candida albicans [9] = assay: Antifungal activity against Candida albicans T28 after 24 hrs by CLSI M27-A test; method in brief: as §4
Candida dubliniensis [10] = assay: Antifungal activity against Candida dubliniensis IK after 24 hrs by CLSI M27-A test; method in brief: as §1
Candida albicans [11] = assay: Antifungal activity against Candida albicans Y109 after 24 hrs by CLSI M27-A test; method in brief: as §4
Candida albicans [12] = assay: Antifungal activity against Candida albicans NR2 after 24 hrs by CLSI M27-A test; method in brief: as §4
Candida dubliniensis [13] = assay: Antifungal activity against Candida dubliniensis FS after 24 hrs by EUCAST test; method in brief: as §3
Candida dubliniensis [14] = assay: Antifungal activity against Candida dubliniensis SCS65875C after 24 hrs by CLSI M27-A test; method in brief: as §1
Candida albicans [15] = assay: Antifungal activity against Candida albicans JIMS146204 after 24 hrs by CLSI M27-A test; method in brief: as §4
Candida dubliniensis [16] = assay: Antifungal activity against Candida dubliniensis 910Aa after 24 hrs by EUCAST test; method in brief: as §2
Candida dubliniensis [17] = assay: Antifungal activity against Candida dubliniensis 75/043 after 24 hrs by CLSI M27-A test; method in brief: as §4
Candida dubliniensis [18] = assay: Antifungal activity against Candida dubliniensis 81/060 after 24 hrs by EUCAST test; method in brief: as §2
Candida dubliniensis [19] = assay: Antifungal activity against Candida dubliniensis ST after 24 hrs by EUCAST test; method in brief: as §3
Candida albicans [20] = assay: Antifungal activity against Candida albicans SC5314 after 24 hrs by CLSI M27-A test; settings: SC5314, 24 h; method in brief: as §4
Candida parapsilosis = assay: Antifungal activity against Candida parapsilosis ATCC 22019 after 24 hrs by EUCAST test; settings: Lodderomyces parapsilosis, ATCC 22019, 24 h; method in brief: as §3
Candida albicans [21] = assay: Antifungal activity against Candida albicans JIMS132203 after 24 hrs by EUCAST test; method in brief: as §2
Candida albicans [22] = assay: Antifungal activity against Candida albicans T25 after 24 hrs by EUCAST test; method in brief: as §2
Candida dubliniensis [23] = assay: Antifungal activity against Candida dubliniensis SCS59662 after 24 hrs by EUCAST test; method in brief: as §3
Candida albicans [24] = assay: Antifungal activity against Candida albicans B06-341 after 24 hrs by EUCAST test; method in brief: as §2
Candida dubliniensis [25] = assay: Antifungal activity against Candida dubliniensis ST after 24 hrs by CLSI M27-A test; method in brief: as §1
Candida dubliniensis [26] = assay: Antifungal activity against Candida dubliniensis SCS17154969-2 after 24 hrs by CLSI M27-A test; method in brief: as §1
Candida dubliniensis [27] = assay: Antifungal activity against Candida dubliniensis AMCC after 24 hrs by EUCAST test; method in brief: as §2
Candida dubliniensis [28] = assay: Antifungal activity against Candida dubliniensis J930936 after 24 hrs by EUCAST test; method in brief: as §3
Candida albicans [29] = assay: Antifungal activity against Candida albicans NCPF6525 after 24 hrs by EUCAST test; method in brief: as §2
Candida albicans [30] = assay: Antifungal activity against Candida albicans NCPF6525 after 24 hrs by CLSI M27-A test; method in brief: as §4
Candida albicans [31] = assay: Antifungal activity against Candida albicans NR2 after 24 hrs by EUCAST test; method in brief: as §2
Candida dubliniensis [32] = assay: Antifungal activity against Candida dubliniensis Leic952 after 24 hrs by CLSI M27-A test; method in brief: as §1
Candida dubliniensis [33] = assay: Antifungal activity against Candida dubliniensis FS after 24 hrs by CLSI M27-A test; method in brief: as §1
Candida albicans [34] = assay: Antifungal activity against Candida albicans JIMS132203 after 24 hrs by CLSI M27-A test; method in brief: as §4
Candida albicans [35] = assay: Antifungal activity against Candida albicans Y109 after 24 hrs by EUCAST test; method in brief: as §2
Candida albicans [36] = assay: Antifungal activity against Candida albicans CAI4RI after 24 hrs by EUCAST test; method in brief: as §2
Candida dubliniensis [37] = assay: Antifungal activity against Candida dubliniensis 90/033 after 24 hrs by EUCAST test; method in brief: as §2
Candida dubliniensis [38] = assay: Antifungal activity against Candida dubliniensis Leic952 after 24 hrs by EUCAST test; method in brief: as §3
Candida albicans [39] = assay: Antifungal activity against Candida albicans JIMS101103 after 24 hrs by EUCAST test; method in brief: as §2
Candida dubliniensis [40] = assay: Antifungal activity against Candida dubliniensis KR after 24 hrs by EUCAST test; method in brief: as §3
Candida albicans [41] = assay: Antifungal activity against Candida albicans NR3 after 24 hrs by CLSI M27-A test; method in brief: as §4
Candida albicans [42] = assay: Antifungal activity against Candida albicans NR3 after 24 hrs by EUCAST test; method in brief: as §2
Candida albicans [43] = assay: Antifungal activity against Candida albicans SCS68858 after 24 hrs by CLSI M27-A test; method in brief: as §4
Candida dubliniensis [44] = assay: Antifungal activity against Candida dubliniensis IK after 24 hrs by EUCAST test; method in brief: as §3
Candida albicans [45] = assay: Antifungal activity against Candida albicans SCS68858 after 24 hrs by EUCAST test; method in brief: as §2
Candida dubliniensis [46] = assay: Antifungal activity against Candida dubliniensis 75/043 after 24 hrs by EUCAST test; method in brief: as §2
Candida dubliniensis [47] = assay: Antifungal activity against Candida dubliniensis SCS17154969-1 after 24 hrs by CLSI M27-A test; method in brief: as §1

CCCCCOc1ccc(-c2ccc(-c3ccc(C(=O)N[C@H]4C[C@@H](O)[C@@H](O)NC(=O)[C@@H]5[C@@H](O)[C@@H](C)CN5C(=O)[C@H]([C@@H](C)O)NC(=O)[C@H]([C@H](O)[C@@H](O)c5ccc(O)cc5)NC(=O)[C@@H]5C[C@@H](O)CN5C(=O)[C@H]([C@@H](C)O)NC4=O)cc3)cc2)cc1 [ANIDULAFUNGIN] ({pTerphenylCO(4''-OnC5H11)}-[Orn(4R-OH,5R-OH)]T[Hyp][hTyr(3S-OH,4S-OH)]T[Pro(3S-OH,4S-Me)]; lactam 1-C)
MIC50 (Candida dubliniensis [1]): ≤ 0.032 µg/mL
MIC50 (Candida dubliniensis [2]): ≤ 0.032 µg/mL
MIC50 (Candida dubliniensis [3]): ≤ 0.032 µg/mL
MIC50 (Candida albicans [4]): 0.13 µg/mL (≈ 0.114 µM)
MIC50 (Candida dubliniensis [5]): 0.25 µg/mL (≈ 0.219 µM)
MIC50 (Candida albicans [6]): ≤ 0.032 µg/mL
MIC50 (Candida dubliniensis [7]): ≤ 0.032 µg/mL
MIC50 (Candida dubliniensis [8]): ≤ 0.032 µg/mL
MIC50 (Candida albicans [9]): ≤ 0.032 µg/mL
MIC50 (Candida dubliniensis [10]): ≤ 0.032 µg/mL
MIC50 (Candida albicans [11]): 0.25 µg/mL (≈ 0.219 µM)
MIC50 (Candida albicans [12]): 0.5 µg/mL (≈ 0.438 µM)
MIC50 (Candida dubliniensis [13]): 4 µg/mL (≈ 3.51 µM)
MIC50 (Candida dubliniensis [14]): ≤ 0.032 µg/mL
MIC50 (Candida albicans [15]): ≤ 0.032 µg/mL
MIC50 (Candida dubliniensis [16]): ≤ 0.032 µg/mL
MIC50 (Candida dubliniensis [17]): ≤ 0.032 µg/mL
MIC50 (Candida dubliniensis [18]): ≤ 0.032 µg/mL
MIC50 (Candida dubliniensis [19]): ≤ 0.032 µg/mL
MIC50 (Candida albicans [20]): ≤ 0.032 µg/mL
MIC50 (Candida parapsilosis): 0.5 µg/mL (≈ 0.438 µM)
MIC50 (Candida albicans [21]): ≤ 0.032 µg/mL
MIC50 (Candida albicans [22]): 0.5 µg/mL (≈ 0.438 µM)
MIC50 (Candida dubliniensis [23]): ≤ 0.032 µg/mL
MIC50 (Candida albicans [24]): 0.13 µg/mL (≈ 0.114 µM)
MIC50 (Candida dubliniensis [25]): ≤ 0.032 µg/mL
MIC50 (Candida dubliniensis [26]): ≤ 0.032 µg/mL
MIC50 (Candida dubliniensis [27]): ≤ 0.032 µg/mL
MIC50 (Candida dubliniensis [28]): ≤ 0.032 µg/mL
MIC50 (Candida albicans [29]): 0.25 µg/mL (≈ 0.219 µM)
MIC50 (Candida albicans [30]): 0.13 µg/mL (≈ 0.114 µM)
MIC50 (Candida albicans [31]): 0.25 µg/mL (≈ 0.219 µM)
MIC50 (Candida dubliniensis [32]): ≤ 0.032 µg/mL
MIC50 (Candida dubliniensis [33]): ≤ 0.032 µg/mL
MIC50 (Candida albicans [34]): ≤ 0.032 µg/mL
MIC50 (Candida albicans [35]): 0.13 µg/mL (≈ 0.114 µM)
MIC50 (Candida albicans [36]): 0.25 µg/mL (≈ 0.219 µM)
MIC50 (Candida dubliniensis [37]): 8 µg/mL (≈ 7.02 µM)
MIC50 (Candida dubliniensis [38]): 8 µg/mL (≈ 7.02 µM)
MIC50 (Candida albicans [39]): ≤ 0.032 µg/mL
MIC50 (Candida dubliniensis [40]): ≤ 0.032 µg/mL
MIC50 (Candida albicans [41]): 1 µg/mL (≈ 0.877 µM)
MIC50 (Candida albicans [42]): 1 µg/mL (≈ 0.877 µM)
MIC50 (Candida albicans [43]): ≤ 0.032 µg/mL
MIC50 (Candida dubliniensis [44]): ≤ 0.032 µg/mL
MIC50 (Candida albicans [45]): ≤ 0.032 µg/mL
MIC50 (Candida dubliniensis [46]): ≤ 0.032 µg/mL
MIC50 (Candida dubliniensis [47]): ≤ 0.032 µg/mL
